DDE Tn7 FP inh: disrupts Tn7 cyclic peptide binding to fibrin D-Dimer-E complex | P02675 | FP displacement of FITC-Tn7 peptide from fibrin DD(E); 0% = median of compound wells per plate | inhibition, % at 8.3 µM | actives 0.13% (n = 370,000);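 active = inhibition above the mean of compounds falling within the control limits plus 3 SD of them, cut at about 14% in these data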;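 note: 0% = plate median of compound wells and 100% = 10 µM Aha-Tn7 peptide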
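Assay system: Human fibrin DD(E) protein | Medium: Tris buffer with calcium and detergent, pH 7.8 | Reagent: 0.1 µM fluorescent Tn7 | Compound dosing: Single point at 8.3 µM | Times: 10 min preincubation, 3 h with tracer, room temperature | Detection: Fluorescence polarization of the labelled Tn7 tracer | Controls: Aha-Tn7 high control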
Tn6 DDE FP: inhibitors of Tn6 peptide binding to human fibrin DD(E); P02675; Fibrin DD(E) TRITC-Tn6 fluorescence polarization displacement; inhibition, % at 8.3 µM; actives 0.21% (n = 370,000); AID 720509;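 active = inhibition above a per-campaign cutoff: mean of compounds within control limits plus 3 SD, cut at about 15% in these data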;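 note: 0% = median of all compound wells on the plate and 100% = blocking peptide control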
UHRF1 MBD2 ctr: human UHRF1 methylated DNA binding inhibitors. actives 0.75% (n = 370,000). inhibition, % at 4.4 µM. UHRF1 binding to methylated oligo, TR-FRET. AID 687016; in the data active = inhibition above about 21%;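 note: UHRF1 SRA domain binding a hemimethylated CpG hairpin DNA probe; 0% = median of test compound wells and 100% = reference inhibitor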
Target sequence (Q96T88 whole entry, looked up, the tested form may be a part): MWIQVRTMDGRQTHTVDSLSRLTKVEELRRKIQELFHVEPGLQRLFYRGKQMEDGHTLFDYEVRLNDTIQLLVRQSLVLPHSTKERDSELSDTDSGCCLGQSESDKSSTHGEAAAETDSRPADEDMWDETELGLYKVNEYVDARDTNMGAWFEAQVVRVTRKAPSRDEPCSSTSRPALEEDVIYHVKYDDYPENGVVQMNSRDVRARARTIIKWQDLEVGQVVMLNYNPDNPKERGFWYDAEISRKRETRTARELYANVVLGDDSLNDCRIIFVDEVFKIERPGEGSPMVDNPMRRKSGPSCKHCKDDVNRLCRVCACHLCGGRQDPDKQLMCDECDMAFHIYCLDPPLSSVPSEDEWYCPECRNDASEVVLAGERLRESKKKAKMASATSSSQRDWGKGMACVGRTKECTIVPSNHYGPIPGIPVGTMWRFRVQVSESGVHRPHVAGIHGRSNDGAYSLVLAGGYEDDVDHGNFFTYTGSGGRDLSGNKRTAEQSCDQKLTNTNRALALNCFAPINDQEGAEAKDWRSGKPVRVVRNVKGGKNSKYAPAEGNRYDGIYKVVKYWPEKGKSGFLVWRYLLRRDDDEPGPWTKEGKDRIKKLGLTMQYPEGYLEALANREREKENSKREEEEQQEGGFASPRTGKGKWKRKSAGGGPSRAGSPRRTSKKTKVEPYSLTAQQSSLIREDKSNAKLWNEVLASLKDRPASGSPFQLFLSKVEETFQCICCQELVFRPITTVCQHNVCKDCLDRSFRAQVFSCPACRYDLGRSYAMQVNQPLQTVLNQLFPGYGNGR
MBD2 DNA inh: MBD2-methylated oligo binding inhibition. actives 0.31% (n = 370,000). Q9UBB5. inhibition, % at 4.4 µM. TR-FRET, MBD2 binding to methylated oligonucleotide; in the data active = inhibition above about 13%
TDP2 inh: blocks human TDP2 phosphodiesterase activity. O95551. recombinant TDP2, T5PNP hydrolysis, p-nitrophenol absorbance 415 nm. inhibition, % at 12.8 µM. actives 0.34% (n = 370,000). AID 720702;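 active = inhibition above the mean of all tested compounds plus 3 SD, set per campaign, cut at about 25% in these data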;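 note: 0% = DMSO with enzyme and 100% = buffer with substrate but no TDP2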
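System – recombinant human TDP2 · Quantity – TDP2 enzyme at 120 nM final · Doses – single concentration, 12.8 µM nominal, with 1% DMSO · Incubation – 2 h at 37 °C · Measured by – epi absorbance of p-nitrophenol freed from T5PNP by hydrolysis · Read-out – % inhibition relative to enzyme-containing and enzyme-free wells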
LEDGF integ inh: blocks HIV-1 LEDGF/p75-dependent DNA integration; TR-FRET IN-LEDGF/p75 DNA integration, Eu/Cy5; inhibition, % at 3.7 µM; actives 0.64% (n = 370,000); AID 743269;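 active = inhibition above the screen-wide mean plus 3 SD, cut at about 13% in these data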;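 note: signal is the Cy5 over europium emission ratio at 671 and 618 nm; 0% = plate median of compound wells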
An asterisk follows results filed as active. A selection: hits, their analogues and other compounds. The true share with any hit is near 1.9%.

SMILES | DDE Tn7 FP inh | Tn6 DDE FP | UHRF1 MBD2 ctr | MBD2 DNA inh | TDP2 inh | LEDGF integ inh
Cc1ccc(Cn2cc(COC(=O)N3CCCC3)nn2)cc1 | 6 | -8 | 5 | 7 | 16 | 3
O=C(CCc1nc(-c2ccccc2F)no1)NCCc1ccccc1F | -1 | 1 | 8 | -1 | 6 | -1
COc1ccc(C)cc1NC(=O)C(Sc1nncn1C)c1ccccc1 (centres undefined) | -3 | 7 | 24* | 2 | -8 | 0
Cc1[nH]n(-c2cccc(Cl)c2)c(=O)c1-c1ccccc1 | -2 | -4 | 39* | -3 | -10 | -1
N#Cc1ccccc1CN1C(=O)S/C(=C/c2cccn2-c2ccc(C(=O)O)cc2)C1=O | 3 | 3 | 10 | 9 | -2 | 5
Cc1ccc(-n2c(SCC(=O)c3ccc4c(c3)OCO4)nc3ccccc3c2=O)cc1 | 3 | 6 | 0 | -1 | 4 | 3
O=C(Nc1ccccc1F)C1CCN(C(=O)NCc2ccccc2)CC1 | 3 | -3 | 24* | 3 | 22 | 3
O=C1/C(=C\c2ccco2)CCC/C1=C\c1ccco1 | 1 | 5 | 56* | 19* | 1 | 71*
CN(CCOC(=O)CSc1ccccc1)C1CN(Cc2cn(Cc3ccccc3F)nn2)S(=O)(=O)C1 (centres undefined) | -6 | -2 | 0 | -5 | 14 | 1
C[C@@H]1CCCCO[C@H](CN(C)C(=O)CCC(F)(F)F)[C@H](C)CN([C@@H](C)CO)C(=O)c2cc(NS(=O)(=O)c3ccc(Cl)cc3)ccc2O1 | -1 | -7 | 4 | -6 | 2 | 0
CCN(CCCc1ccccc1)CCCc1ccccc1 | -5 | -2 | 1 | -3 | -8 | 1
CC1CCCC(NC(=O)CSc2nncs2)C1C (centres undefined) | 0 | 7 | 7 | 0 | 7 | -4
O=C(NN1CC(C(=O)OCc2ccccc2F)CC1=O)c1ccccc1 (centres undefined) | -6 | -4 | 22* | 5 | 1 | 0
O=c1nc2s/c(=C\c3ccco3)c(=O)n2nc1Cc1ccc(F)cc1 | 4 | 4 | 0 | 4 | -8 | -3
COc1cc2c(O)cc(C(=O)O)c(-c3cc(OC)c(OC)c(OC)c3)c2cc1OC | 2 | -5 | 2 | 2 | 5 | -1
CCOC(=O)CCC(NC(=O)CC(=O)NC(CCC(=O)OCC)C(=O)OCC)C(=O)OCC (centres undefined) | 8 | 5 | 36* | -2 | 6 | -1
COC(=O)c1ccc(S(=O)(=O)N(Cc2ccccc2)Cc2ccccc2)n1C | 3 | 3 | 62* | -5 | 12 | -1
COc1ccc(NC(=O)CN(c2ccc(C)cc2)S(C)(=O)=O)c(OC)c1 | -7 | 5 | 40* | 0 | -2 | -3
COc1ccc2cc3[n+](cc2c1O)CCc1cc2c(cc1-3)OCO2 | 0 | 1 | 7 | -1 | 24 | 27*
O=C(CCNC(=O)c1ccc(Br)cc1)Nc1cccc(S(=O)(=O)N2CCCC2)c1 | 3 | 11 | 36* | 9 | -6 | -4
COc1ccc(S(=O)(=O)c2c(N)n(Cc3ccco3)c3nc4ccccc4nc23)cc1 | 2 | -2 | 0 | 2 | -1 | 15*
O=C(c1coc2ccc(O)cc12)C1CC1 | -2 | 4 | 21* | -10 | 6 | -5
O=C(NCc1cccs1)c1cc(-c2cccs2)on1 | 6 | 91* | -5 | 2 | 3 | 3
COC(=O)[C@]12C[C@H](CC(=O)N3CCSCC3)C(=O)N(CCc3ccc(OC)c(OC)c3)C1=C[C@H](COCc1ccccc1)O[C@@H]2C | -5 | -4 | -1 | 4 | 12 | -2
CCc1ccc(OCC(=O)NC(=S)Nc2ccc(F)cc2)c(Br)c1 | 4 | 8 | -3 | 5 | -9 | -2
N#CC1=C(N)OC2=C(C(=O)CCC2)[C@]12C(=O)N(CC(N)=O)c1ccccc12 | 7 | 12 | 4 | 3 | 3 | -3
Cc1nc(NC(=O)/C=C/c2ccco2)sc1C | 10 | -6 | -1 | -6 | 7 | 4
O=c1cc(-c2ccc(O)c(O)c2)oc2cc(O)c([C@@H]3O[C@H](CO)[C@@H](O)[C@H](O)[C@H]3O)c(O)c12 | 2 | -7 | -4 | -4 | -3 | 57*

Screens as filed in PubChem BioAssay.
